How the values were obtained:
HL-60 [1] = test: Cell cycle arrest in HL60 cells assessed as accumulation in […] phase at 600 nM; type: functional, Homo sapiens
Procedure, shortened: (§1)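 HL-60 cells exposed 24 or 48 h to drug or ethanol vehicle. Nuclei prepared by detergent-trypsin method: citrate/sucrose/DMSO buffer, trypsin, then trypsin inhibitor plus RNase A, then propidium iodide with spermine, 30 min at 4 °C. Filtered, resuspended, DNA content measured by flow cytometry. Percentages given for G0/G1, S and G2/M. Mean ± SEM.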

HL-60 [2] = test: Cell cycle arrest in HL60 cells assessed as accumulation in S phase at 600 nM; type: functional, Homo sapiens; procedure, shortened: as §1
HL-60 [3] = test: Cell cycle arrest in HL60 cells assessed as accumulation in G0/G1 phase at 600 nM; type: functional, Homo sapiens; procedure, shortened: as §1
[4] = Growth inhibition of NCI/ADR cells expressing Pgp/MRP1; type: functional, cell-based; settings: Homo sapiens, NCI/ADR-RES
Procedure, shortened: (§2)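 NCI/ADR (Pgp-overexpressing) or MCF-7/VP (MRP1-expressing, Pgp-negative) cells were seeded at about 15% confluency and allowed to attach for 24 h. They were then exposed for 48 h to varying compound concentrations, limited by solubility, without added vinca drug. Survival was read by sulforhodamine B binding against ethanol solvent controls. Each value is the mean of three equally treated wells.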

[5] = Growth inhibition of Pgp deficient MCF7/VP cells expressing MRP1; type: functional, cell-based; settings: Homo sapiens; procedure, shortened: as §2
MCF7 = test: Growth inhibition of Pgp deficient MCF7 cells expressing MRP1; type: functional, cell-based; settings: Homo sapiens; procedure, shortened: as §2

COc1cc2c(c(OC)c1OC)-c1ccc(OC)c(=O)cc1[C@@H](NC(C)=O)CC2 [COLCHICINE]
Activity (HL-60 [1]): 11.9% | Activity (HL-60 [2]): 4% | Activity (HL-60 [3]): 84.1%

CC[C@]1(O)C[C@H]2CN(CCc3c([nH]c4ccccc34)[C@@](C(=O)OC)(c3cc4c(cc3OC)N(C=O)[C@H]3[C@@](O)(C(=O)OC)[C@H](OC(C)=O)[C@]5(CC)C=CCN6CC[C@]43[C@@H]65)C2)C1 [VINCRISTINE]
IC50 [4]: 100 nM | IC50 [5]: 9.3 nM | IC50 (MCF7): 0.6 nM

From ChEMBL document CHEMBL1145421, “Discovery of novel antitumor antimitotic agents that also reverse tumor resistance” (J Med Chem, 2007)
